In ChEMBL document CHEMBL3046200, “5-(2,6-difluorobenzyl)oxymethyl-5-methyl-3-(3-methylthiophen-2-yl)- 1,2-isoxazoline as a useful rice herbicide” (J Agric Food Chem, 2005):
Converted amounts (≈) assume the structure as drawn. The source made the active and inactive calls. The rule behind the calls is not given here.

How the values were obtained:
[1] = Aquatic toxicity in Daphnia magna; assay type: organism-based; conditions: in vivo, other: aquatic exposure
Outline: (§1)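 Aquatic acute toxicity, given as LC50 in mg/L of test water.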

Ludwigia prostrata [2] = test: Herbicidal activity against Ludwigia prostrata assessed as visual damage 250 g/ha measured after 3 weeks; assay type: functional, organism-based
Outline: (§2)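 Flooded greenhouse pot test with soil of 1.5% total carbon, pH 5.6. Eight annual weed species sown at 0.5–1.0 cm in one pot, under 3 cm water at 28–33 °C day and 20–26 °C night. Compound in acetone/water (50/50 v/v) added gently to the water surface at the stated rate 5 days after transplanting.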

Murdannia keisak [3] = test: Herbicidal activity against Murdannia keisak assessed as visual damage 250 g/ha measured after 3 weeks; assay type: functional, organism-based; outline: as §2
Ludwigia prostrata [4] = test: Herbicidal activity against Ludwigia prostrata assessed as visual damage 125 g/ha measured after 3 weeks; assay type: functional, organism-based; outline: as §2
Cyperus difformis [5] = test: Herbicidal activity against Cyperus difformis assessed as visual damage 125 g/ha measured after 3 weeks; assay type: functional, organism-based; outline: as §2
Echinochloa oryzicola [6] = test: Herbicidal activity against Echinochloa oryzicola assessed as visual damage 250 g/ha measured after 3 weeks; assay type: functional, organism-based; outline: as §2
Murdannia keisak [7] = test: Herbicidal activity against Murdannia keisak assessed as visual damage 62.5 g/ha measured after 3 weeks; assay type: functional, organism-based; outline: as §2
Ludwigia prostrata [8] = test: Herbicidal activity against Ludwigia prostrata assessed as visual damage 500 g/ha measured after 3 weeks; assay type: functional, organism-based; outline: as §2
Oryza sativa [9] = test: Toxicity in transplanted Oryza sativa (rice) assessed as visual damage 62.5 g/ha measured after 5 days after transplanting; assay type: organism-based; conditions: in vivo, 120 h
Outline: (§3)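 Transplanted rice grown in flooded greenhouse pots (3 cm water; 28–33 °C day, 20–26 °C night; soil 1.5% total carbon, pH 5.6). Compound in acetone/water (50/50 v/v) applied to the water surface at the stated rate 5 days after transplanting. Injury scored visually on a 0–100 scale.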

Ludwigia prostrata [10] = test: Herbicidal activity against Ludwigia prostrata assessed as visual damage 1000 g/ha measured after 3 weeks; assay type: functional, organism-based; outline: as §2
Echinochloa crus-galli [11] = test: Herbicidal activity against 2 to 3 leaf stage Echinochloa crus-galli (barnyard grass) (barnyardgrass) at 62.5 g/ha; assay type: functional, organism-based
Cyperus difformis [12] = test: Herbicidal activity against Cyperus difformis assessed as visual damage 62.5 g/ha measured after 3 weeks; assay type: functional, organism-based; outline: as §2
Pontederia vaginalis [13] = test: Herbicidal activity against Monochoria vaginalis assessed as visual damage 500 g/ha measured after 3 weeks; assay type: functional, organism-based; outline: as §2
[14] = test system: Schoenoplectiella juncoides; test: Herbicidal activity against Schoenoplectiella juncoides assessed as visual damage 250 g/ha measured after 3 weeks; assay type: functional, organism-based; outline: as §2
Oryza sativa [15] = test: Toxicity in transplanted Oryza sativa (rice) assessed as visual damage 1000 g/ha measured after 5 days after transplanting; assay type: organism-based; conditions: in vivo, 120 h; outline: as §3
Echinochloa oryzicola [16] = test: Herbicidal activity against Echinochloa oryzicola assessed as visual damage 125 g/ha measured after 3 weeks; assay type: functional, organism-based; outline: as §2
Cyperus difformis [17] = test: Herbicidal activity against Cyperus difformis assessed as visual damage 250 g/ha measured after 3 weeks; assay type: functional, organism-based; outline: as §2
Pontederia vaginalis [18] = test: Herbicidal activity against Monochoria vaginalis assessed as visual damage 250 g/ha measured after 3 weeks; assay type: functional, organism-based; outline: as §2
Rotala indica [19] = test: Herbicidal activity against Rotala indica assessed as visual damage 1000 g/ha measured after 3 weeks; assay type: functional, organism-based; outline: as §2
Cyperus difformis [20] = test: Herbicidal activity against Cyperus difformis assessed as visual damage 500 g/ha measured after 3 weeks; assay type: functional, organism-based; outline: as §2
Ludwigia prostrata [21] = test: Herbicidal activity against Ludwigia prostrata assessed as visual damage 62.5 g/ha measured after 3 weeks; assay type: functional, organism-based; outline: as §2
Pontederia vaginalis [22] = test: Herbicidal activity against Monochoria vaginalis assessed as visual damage 1000 g/ha measured after 3 weeks; assay type: functional, organism-based; outline: as §2
Rotala indica [23] = test: Herbicidal activity against Rotala indica assessed as visual damage 500 g/ha measured after 3 weeks; assay type: functional, organism-based; outline: as §2
Echinochloa oryzicola [24] = test: Herbicidal activity against Echinochloa oryzicola assessed as visual damage 1000 g/ha measured after 3 weeks; assay type: functional, organism-based; outline: as §2
Oryza sativa [25] = test: Toxicity in transplanted Oryza sativa (rice) assessed as visual damage 500 g/ha measured after 5 days after transplanting; assay type: organism-based; conditions: in vivo, 120 h; outline: as §3
Rotala indica [26] = test: Herbicidal activity against Rotala indica assessed as visual damage 125 g/ha measured after 3 weeks; assay type: functional, organism-based; outline: as §2
Pontederia vaginalis [27] = test: Herbicidal activity against Monochoria vaginalis assessed as visual damage 125 g/ha measured after 3 weeks; assay type: functional, organism-based; outline: as §2
Cyperus difformis [28] = test: Herbicidal activity against Cyperus difformis assessed as visual damage 1000 g/ha measured after 3 weeks; assay type: functional, organism-based; outline: as §2
Murdannia keisak [29] = test: Herbicidal activity against Murdannia keisak assessed as visual damage 125 g/ha measured after 3 weeks; assay type: functional, organism-based; outline: as §2
[30] = Genotoxicity in Cricetulus griseus lung fibroblast assessed as mutation; assay type: toxicity, cell-based; conditions: chinese hamster
Outline: (§4)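 CHL (Chinese hamster lung fibroblast) cells kept in minimum essential medium with 5% fetal bovine serum. Harvested with 0.2% trypsin, seeded onto 50-mm dishes, and grown at 37 °C in humidified 5% CO₂/95% air.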

[31] = Genotoxicity inCricetulus griseus lung fibroblast assessed as chromosome aberration; assay type: toxicity, cell-based, Cricetulus griseus; conditions: chinese hamster; outline: as §4
Rotala indica [32] = test: Herbicidal activity against Rotala indica assessed as visual damage 250 g/ha measured after 3 weeks; assay type: functional, organism-based; outline: as §2
Oryza sativa [33] = test: Toxicity in transplanted Oryza sativa (rice) assessed as visual damage 250 g/ha measured after 5 days after transplanting; assay type: organism-based; conditions: in vivo, 120 h; outline: as §3
Oryza sativa [34] = test: Toxicity in transplanted Oryza sativa (rice) assessed as visual damage 125 g/ha measured after 5 days after transplanting; assay type: organism-based; conditions: in vivo, 120 h; outline: as §3
Echinochloa crus-galli [35] = test: Herbicidal activity against 4 leaf stage Echinochloa crus-galli (barnyard grass) (barnyardgrass) at 250 g/ha; assay type: functional, organism-based
[36] = Aquatic toxicity in Oryzias latipes (Japanese medaka); assay type: organism-based; conditions: in vivo, other: aquatic exposure; outline: as §1
[37] = test system: Schoenoplectiella juncoides; test: Herbicidal activity against Schoenoplectiella juncoides assessed as visual damage 125 g/ha measured after 3 weeks; assay type: functional, organism-based; outline: as §2
Echinochloa oryzicola [38] = test: Herbicidal activity against Echinochloa oryzicola assessed as visual damage 500 g/ha measured after 3 weeks; assay type: functional, organism-based; outline: as §2
[39] = test system: Schoenoplectiella juncoides; test: Herbicidal activity against Schoenoplectiella juncoides assessed as visual damage 62.5 g/ha measured after 3 weeks; assay type: functional, organism-based; outline: as §2
[40] = Acute toxicity in Mus musculus (mouse); assay type: organism-based; conditions: in vivo
Outline: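 Acute toxicity in mice, given as LD50 in mg/kg.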

For `Cc1ccsc1C1=NOC(C)(COCc2c(F)cccc2F)C1` (stereo not given), the LC50 [1] was 2.7 µg/mL (≈ 8 µM), the Activity (Ludwigia prostrata [2]) was “Active” and the Activity (Murdannia keisak [3]) was “inactive”. For the same compound, the Activity (Ludwigia prostrata [4]) was “Active”, the Activity (Cyperus difformis [5]) was “Active” and the Activity (Echinochloa oryzicola [6]) was “Active”. For the same compound, the Activity (Murdannia keisak [7]) was “inactive”, the Activity (Ludwigia prostrata [8]) was “Active” and the Activity (Oryza sativa [9]) was “Non-toxic”. The Activity (Ludwigia prostrata [10]) was “Active”, the Activity (Echinochloa crus-galli [11]) was “Active” and the Activity (Cyperus difformis [12]) was “Active”. The Activity (Pontederia vaginalis [13]) was “Active”, the Activity [14] was “inactive” and the Activity (Oryza sativa [15]) was “Non-toxic”. The Activity (Echinochloa oryzicola [16]) was “Active”, the Activity (Cyperus difformis [17]) was “Active” and the Activity (Pontederia vaginalis [18]) was “Active”. For the same compound, the Activity (Rotala indica [19]) was “Active”, the Activity (Cyperus difformis [20]) was “Active” and the Activity (Ludwigia prostrata [21]) was “Active”. For the same compound, the Activity (Pontederia vaginalis [22]) was “Active”, the Activity (Rotala indica [23]) was “Active” and the Activity (Echinochloa oryzicola [24]) was “Active”. The Activity (Oryza sativa [25]) was “Non-toxic”, the Activity (Rotala indica [26]) was “Active” and the Activity (Pontederia vaginalis [27]) was “Active”. For the same compound, the Activity (Cyperus difformis [28]) was “Active”, the Activity (Murdannia keisak [29]) was “inactive” and the Activity [30] was “Non-toxic”. The Activity [31] was “Non-toxic”, the Activity (Rotala indica [32]) was “Active” and the Activity (Oryza sativa [33]) was “Non-toxic”. For the same compound, the Activity (Oryza sativa [34]) was “Non-toxic”, the Activity (Echinochloa crus-galli [35]) was “Active” and the LC50 [36] was 1.9 µg/mL (≈ 5.63 µM). The Activity [37] was “inactive”, the Activity (Echinochloa oryzicola [38]) was “Active” and the Activity [39] was “inactive”. The LD50 [40] was 5000 mg/kg.
